Experimental data published in ChEMBL document CHEMBL1759958, “Disassembly of preformed amyloid beta fibrils by small organofluorine molecules” (Bioorg Med Chem Lett, 2011).
Active and inactive are the calls of the source. No cut-off for these calls is given here.

Assays:
[1] = Induction of disassembly of preformed amyloid beta (1 to 40) fibrils assessed as decrease in fibril amount at 10:1 compound to amyloid beta ratio by thioflavin T fluorescence method
In short: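 Aβ1-40 fibrils were grown at 100 μM final in 10 mM HEPES/100 mM NaCl, pH 7.4, at 37°C with 77 rpm shaking until THT saturation. Compound was added from 0.15 M DMSO stock, vortexed and re-incubated under the same conditions, then sampled periodically into 5 μM ThT (glycine-NaOH, pH 8.5). Read at ex 430/em 484 nm, ThT background subtracted, normalized to Aβ-only control; 3–4 parallel runs, mean ± SD.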

[2] = Induction of disassembly of preformed amyloid beta (1 to 40) fibrils assessed as disaggregated fibrils at 10:1 compound to amyloid beta ratio for 4 days by atomic force microscopy
In short: (§1)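 Synthetic Aβ1-40 dissolved in 100 mM NaOH, diluted to 100 μM in 10 mM HEPES (100 mM NaCl, 0.02% NaN3, pH 7.4), grown at 37°C with shaking (77 rpm) until ThT saturation. Compound added from 0.15 M DMSO stock at 10:1 molar ratio, vortexed 30 s, re-incubated 37°C shaking. Aliquots of 2-5 μL spotted on fresh mica for 30-60 s, water-rinsed, air-dried. Imaged by non-contact AFM.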

[3] = Induction of disassembly of preformed amyloid beta (1 to 40) fibrils assessed as disaggregated fibrils at 10:1 compound to amyloid beta ratio by atomic force microscopy; conditions: TDE = time-dependent effect; in short: as §1
[4] = Induction of disassembly of preformed amyloid beta (1 to 40) fibrils assessed as disaggregated fibrils at 10:1 compound to amyloid beta ratio for 1 day by atomic force microscopy; in short: as §1
[5] = Induction of disassembly of preformed amyloid beta (1 to 40) fibrils assessed as disaggregated fibrils at 10:1 compound to amyloid beta ratio for 6 days by atomic force microscopy; in short: as §1
[6] = Induction of disassembly of preformed amyloid beta (1 to 40) fibrils assessed as disaggregated fibrils at 10:1 compound to amyloid beta ratio for 4 days by fourier-transform infrared spectroscopy
In short: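 Preformed Aβ1-40 fibrils (100 μM, HEPES pH 7.4, grown at 37°C with 77 rpm shaking to THT saturation) were exposed to compound added from DMSO stock and re-incubated at 37°C with shaking. For FTIR, 20 μl aliquots were lyophilized and mixed with 0.2 g solid KBr.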

Activity [1]	Activity [6]	Compound	further results
Active	–	CCOC(=O)C(O)(c1c(C)[nH]c2ccc(OC)cc12)C(F)(F)F (racemic)	–
Active	–	CCOC(=O)C(O)(c1c(C)[nH]c2ccc(C)cc12)C(F)(F)F (racemic)	–
Active	Active	CCOC(=O)C(O)(c1c[nH]c2ccc(Br)cc12)C(F)(F)F (racemic)	–
Active	Active	CCOC(=O)[C@](O)(c1c[nH]c2ccc(Cl)cc12)C(F)(F)F	–
Active	Active	CCOC(=O)[C@@](O)(c1c[nH]c2ccc(Br)cc12)C(F)(F)F	–
Active	Active	CCOC(=O)C(O)(c1c[nH]c2ccc(Cl)cc12)C(F)(F)F (racemic)	–
Active	Active	CCOC(=O)C(O)(c1c(C)[nH]c2ccc(C(=O)OC)cc12)C(F)(F)F (racemic)	–
Active	Active	CCOC(=O)[C@@](O)(c1c[nH]c2ccc(Cl)cc12)C(F)(F)F	Activity [2]: Active
Active	Active	CCOC(=O)[C@](O)(c1c[nH]c2ccc(Br)cc12)C(F)(F)F	–
Active	Active	COc1ccc2[nH]cc(CCNC(C)=O)c2c1	–

Compound	Activity [1]	Activity [6]	further results
CCOC(=O)C(O)(c1c[nH]c2ccc(C)cc12)C(F)(F)F (racemic)	Active	–	–
CCOC(=O)[C@](O)(c1c[nH]c2ccc(I)cc12)C(F)(F)F	Active	Active	Activity [2]: Active; Activity [3]: tde; Activity [4]: Active; Activity [5]: Active
CCOC(=O)[C@@](O)(c1c[nH]c2ccc(I)cc12)C(F)(F)F	Active	Active	Activity [2]: Active
CCOC(=O)C(O)(c1c(C)n(C)c2ccccc12)C(F)(F)F (racemic)	Active	–	–
CCOC(=O)C(O)(c1c[nH]c2ccc(I)cc12)C(F)(F)F (racemic)	Active	–	–
CCOC(=O)C(O)(c1c[nH]c2ccccc12)C(F)(F)F (racemic)	Active	–	–
